Reference: PMC8269116 (Journal of psychopharmacology (Oxford, England), 2019)
“And” between values parts separate entries of the source, which are not always exact repeats. Equal entries are not always repeated. Where two headings read alike, the source gives them in different places.

Columns and labels:
[1] = biological target: T1, NET (Homo sapiens, UniProt P23975); assay: [3H]norepinephrine uptake inhibition in HEK 293 cells overexpressing human NET; assay type: cell-based
[2] = biological target: T2, DAT (Homo sapiens, UniProt Q01959); assay: [3H]dopamine uptake inhibition in HEK 293 cells overexpressing human DAT; assay type: cell-based; conditions: for DAT/SERT ratio: 1/DAT IC50 : 1/SERT IC50, mean and 95% confidence interval
T2 sequence (Q01959 whole entry): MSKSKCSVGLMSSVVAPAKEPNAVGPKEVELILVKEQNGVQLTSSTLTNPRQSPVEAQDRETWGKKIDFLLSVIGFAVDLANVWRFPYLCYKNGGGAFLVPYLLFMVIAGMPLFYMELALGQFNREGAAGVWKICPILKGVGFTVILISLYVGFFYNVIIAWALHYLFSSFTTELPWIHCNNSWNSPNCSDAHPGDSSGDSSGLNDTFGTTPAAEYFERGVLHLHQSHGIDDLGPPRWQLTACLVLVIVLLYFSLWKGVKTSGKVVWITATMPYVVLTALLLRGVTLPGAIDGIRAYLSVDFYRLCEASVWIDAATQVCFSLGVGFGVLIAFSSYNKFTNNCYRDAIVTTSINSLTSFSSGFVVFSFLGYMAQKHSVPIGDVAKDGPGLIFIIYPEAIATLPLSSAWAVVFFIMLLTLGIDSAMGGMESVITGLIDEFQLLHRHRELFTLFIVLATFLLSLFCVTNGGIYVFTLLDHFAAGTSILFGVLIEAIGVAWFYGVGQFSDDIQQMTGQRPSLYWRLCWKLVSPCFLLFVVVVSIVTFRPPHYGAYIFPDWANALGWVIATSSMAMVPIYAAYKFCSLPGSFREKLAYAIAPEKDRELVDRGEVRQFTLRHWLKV

[3] = biological target: human 5-HT transporter (SERT) (Homo sapiens, UniProt P31645); assay: [3H]5-HT uptake inhibition in HEK 293 cells overexpressing human SERT; assay type: cell-based
Sequence of human 5-HT transporter (SERT) (P31645 whole entry): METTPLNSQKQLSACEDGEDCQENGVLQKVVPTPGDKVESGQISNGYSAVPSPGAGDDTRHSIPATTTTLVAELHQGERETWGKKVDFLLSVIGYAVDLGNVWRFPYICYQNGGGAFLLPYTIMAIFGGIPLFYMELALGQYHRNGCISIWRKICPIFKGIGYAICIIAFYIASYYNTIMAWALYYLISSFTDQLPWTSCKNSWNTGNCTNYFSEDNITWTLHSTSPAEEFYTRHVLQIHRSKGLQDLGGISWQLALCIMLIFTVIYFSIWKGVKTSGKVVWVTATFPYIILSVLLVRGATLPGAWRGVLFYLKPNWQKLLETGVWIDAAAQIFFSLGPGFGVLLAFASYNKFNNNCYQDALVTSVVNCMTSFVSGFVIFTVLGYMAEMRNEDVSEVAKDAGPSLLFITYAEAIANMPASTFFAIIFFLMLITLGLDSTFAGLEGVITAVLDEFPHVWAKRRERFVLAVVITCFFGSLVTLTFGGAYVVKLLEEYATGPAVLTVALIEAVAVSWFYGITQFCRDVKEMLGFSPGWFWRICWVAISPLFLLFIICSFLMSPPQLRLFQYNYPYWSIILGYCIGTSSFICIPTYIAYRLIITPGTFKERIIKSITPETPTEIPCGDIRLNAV

[4] = biological target: T1, NET; assay: Radioligand binding, N-methyl-[3H]nisoxetine displacement
[5] = biological target: T2, DAT; assay: Radioligand binding, [3H]WIN35,428 displacement
[6] = biological target: SERT (Homo sapiens, UniProt P31645); assay: Radioligand binding, [3H]citalopram displacement
Sequence of SERT (P31645 whole entry): as above

[7] = biological target: dopamine D2 receptors (Homo sapiens, UniProt P14416); assay: Radioligand binding, [3H]spiperone displacement
Sequence of dopamine D2 receptors (P14416 whole entry): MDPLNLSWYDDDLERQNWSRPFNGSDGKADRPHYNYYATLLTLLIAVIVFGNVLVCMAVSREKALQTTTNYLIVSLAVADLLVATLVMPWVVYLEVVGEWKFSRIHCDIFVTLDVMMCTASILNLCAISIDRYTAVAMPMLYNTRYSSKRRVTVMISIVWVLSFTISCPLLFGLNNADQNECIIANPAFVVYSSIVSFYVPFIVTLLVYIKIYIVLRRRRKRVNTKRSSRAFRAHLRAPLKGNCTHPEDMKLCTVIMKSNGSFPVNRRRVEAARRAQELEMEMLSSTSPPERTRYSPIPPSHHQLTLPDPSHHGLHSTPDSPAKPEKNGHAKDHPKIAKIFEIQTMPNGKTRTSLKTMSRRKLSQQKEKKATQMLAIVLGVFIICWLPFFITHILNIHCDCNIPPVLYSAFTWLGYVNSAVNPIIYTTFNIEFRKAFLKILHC

[8] = biological target: T3, α1 adrenergic receptor (α1A) (Homo sapiens, UniProt P35348); assay: Radioligand binding, [3H]prazosin displacement
T3 sequence (P35348 1-466): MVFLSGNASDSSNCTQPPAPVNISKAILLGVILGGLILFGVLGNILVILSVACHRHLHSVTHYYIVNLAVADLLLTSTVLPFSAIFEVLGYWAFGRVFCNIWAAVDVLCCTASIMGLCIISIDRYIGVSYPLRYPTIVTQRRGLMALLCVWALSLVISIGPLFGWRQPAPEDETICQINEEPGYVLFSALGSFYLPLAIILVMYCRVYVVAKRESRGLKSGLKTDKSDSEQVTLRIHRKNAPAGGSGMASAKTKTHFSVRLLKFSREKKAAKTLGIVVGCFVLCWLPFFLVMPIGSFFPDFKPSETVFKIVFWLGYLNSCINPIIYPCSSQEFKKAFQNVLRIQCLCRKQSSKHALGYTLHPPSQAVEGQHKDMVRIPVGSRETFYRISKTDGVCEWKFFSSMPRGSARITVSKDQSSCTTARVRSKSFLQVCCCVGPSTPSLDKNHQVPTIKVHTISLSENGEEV

[9] = biological target: T4, α2 adrenergic receptor (α2A) (Homo sapiens, UniProt P08913); assay: Radioligand binding, [3H]rauwolscine displacement
T4 sequence (P08913 1-465): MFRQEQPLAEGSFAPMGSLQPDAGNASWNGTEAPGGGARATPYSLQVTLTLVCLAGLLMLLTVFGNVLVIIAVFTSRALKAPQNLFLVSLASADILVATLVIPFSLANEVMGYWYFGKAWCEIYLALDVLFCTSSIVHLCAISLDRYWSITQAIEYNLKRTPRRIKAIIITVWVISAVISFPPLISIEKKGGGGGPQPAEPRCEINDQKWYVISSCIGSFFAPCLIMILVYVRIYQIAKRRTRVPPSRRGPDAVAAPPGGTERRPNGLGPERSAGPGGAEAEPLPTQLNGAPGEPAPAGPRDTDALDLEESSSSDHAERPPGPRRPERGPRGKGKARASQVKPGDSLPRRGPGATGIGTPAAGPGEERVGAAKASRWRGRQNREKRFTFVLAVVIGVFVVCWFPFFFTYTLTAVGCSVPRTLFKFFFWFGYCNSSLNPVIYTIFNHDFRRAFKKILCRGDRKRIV

[10] = biological target: T5, 5-HT1A receptor (Homo sapiens, UniProt P08908); assay: Radioligand binding, [3H]8-hydroxy-2-
T5 sequence (P08908 1-422): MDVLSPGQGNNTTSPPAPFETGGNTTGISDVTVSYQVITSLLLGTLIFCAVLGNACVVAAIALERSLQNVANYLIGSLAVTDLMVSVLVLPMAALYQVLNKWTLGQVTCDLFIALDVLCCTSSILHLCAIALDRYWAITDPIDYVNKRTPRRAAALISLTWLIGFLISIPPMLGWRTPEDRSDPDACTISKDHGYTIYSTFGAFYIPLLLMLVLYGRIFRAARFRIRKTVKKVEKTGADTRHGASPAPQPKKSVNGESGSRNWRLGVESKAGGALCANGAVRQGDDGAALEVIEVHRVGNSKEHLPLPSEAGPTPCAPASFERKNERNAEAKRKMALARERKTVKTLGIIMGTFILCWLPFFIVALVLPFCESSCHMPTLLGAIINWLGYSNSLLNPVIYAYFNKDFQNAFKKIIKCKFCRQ

[11] = biological target: 5-HT2A receptor (Homo sapiens, UniProt P28223); assay: Radioligand binding, [3H]ketanserin displacement
Sequence of 5-HT2A receptor (P28223 whole entry): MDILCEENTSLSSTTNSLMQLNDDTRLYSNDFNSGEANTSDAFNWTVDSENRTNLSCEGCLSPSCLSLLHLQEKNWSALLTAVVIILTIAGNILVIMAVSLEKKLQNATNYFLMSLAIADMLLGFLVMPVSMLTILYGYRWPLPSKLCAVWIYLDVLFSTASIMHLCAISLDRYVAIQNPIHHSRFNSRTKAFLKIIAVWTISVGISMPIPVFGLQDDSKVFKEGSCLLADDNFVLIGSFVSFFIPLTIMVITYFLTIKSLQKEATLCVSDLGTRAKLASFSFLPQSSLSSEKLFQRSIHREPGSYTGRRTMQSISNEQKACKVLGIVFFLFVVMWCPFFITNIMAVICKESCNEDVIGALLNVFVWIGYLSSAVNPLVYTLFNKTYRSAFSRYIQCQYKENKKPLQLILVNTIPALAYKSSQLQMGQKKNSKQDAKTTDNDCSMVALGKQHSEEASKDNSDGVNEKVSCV

[12] = biological target: T6, 5-HT2C receptor (Homo sapiens, UniProt P28335); assay: biochemical; assay type: binding
T6 sequence (P28335 33-458): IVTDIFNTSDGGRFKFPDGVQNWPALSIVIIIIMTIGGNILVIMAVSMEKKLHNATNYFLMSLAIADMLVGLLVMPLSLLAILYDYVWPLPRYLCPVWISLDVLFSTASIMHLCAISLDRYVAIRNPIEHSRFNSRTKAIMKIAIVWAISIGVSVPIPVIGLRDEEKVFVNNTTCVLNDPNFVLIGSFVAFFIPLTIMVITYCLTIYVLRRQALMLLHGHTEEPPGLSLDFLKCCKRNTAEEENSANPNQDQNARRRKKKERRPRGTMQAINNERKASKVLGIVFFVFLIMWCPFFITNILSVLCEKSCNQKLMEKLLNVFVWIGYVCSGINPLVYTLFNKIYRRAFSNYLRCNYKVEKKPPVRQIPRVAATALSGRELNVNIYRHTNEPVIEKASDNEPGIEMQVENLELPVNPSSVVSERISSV

[13] = biological target: rat TAAR1 (Rattus norvegicus, UniProt Q923Y9); assay: Radioligand binding, [3H]RO5166017 displacement
Sequence of rat TAAR1 (Q923Y9 whole entry): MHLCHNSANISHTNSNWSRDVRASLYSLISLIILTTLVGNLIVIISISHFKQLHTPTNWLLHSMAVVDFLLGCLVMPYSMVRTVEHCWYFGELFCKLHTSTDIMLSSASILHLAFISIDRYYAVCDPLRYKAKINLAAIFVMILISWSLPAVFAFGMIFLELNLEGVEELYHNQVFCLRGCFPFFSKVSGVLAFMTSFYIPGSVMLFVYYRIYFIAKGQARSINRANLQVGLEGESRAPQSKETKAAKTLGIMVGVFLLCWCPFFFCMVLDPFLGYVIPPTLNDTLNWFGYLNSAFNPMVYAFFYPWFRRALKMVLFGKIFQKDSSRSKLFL

[14] = biological target: mouse TAAR1 (Mus musculus, UniProt Q923Y8); assay: Radioligand binding, [3H]RO5166017 displacement
Sequence of mouse TAAR1 (Q923Y8 whole entry): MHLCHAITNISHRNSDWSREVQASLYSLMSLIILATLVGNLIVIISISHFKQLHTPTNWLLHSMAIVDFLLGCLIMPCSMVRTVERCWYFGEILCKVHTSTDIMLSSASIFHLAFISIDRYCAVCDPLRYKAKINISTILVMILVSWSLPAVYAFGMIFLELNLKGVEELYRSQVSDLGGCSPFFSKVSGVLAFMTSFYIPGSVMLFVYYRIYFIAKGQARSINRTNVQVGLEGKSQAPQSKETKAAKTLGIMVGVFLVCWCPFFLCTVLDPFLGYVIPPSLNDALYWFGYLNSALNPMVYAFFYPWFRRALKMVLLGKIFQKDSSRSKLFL

[15] = biological target: T7, human TAAR1 (Homo sapiens, UniProt Q96RJ0); assay: Human TAAR1 activation, cAMP assay in HEK 293 cells; assay type: cell-based
T7 sequence (Q96RJ0 1-339): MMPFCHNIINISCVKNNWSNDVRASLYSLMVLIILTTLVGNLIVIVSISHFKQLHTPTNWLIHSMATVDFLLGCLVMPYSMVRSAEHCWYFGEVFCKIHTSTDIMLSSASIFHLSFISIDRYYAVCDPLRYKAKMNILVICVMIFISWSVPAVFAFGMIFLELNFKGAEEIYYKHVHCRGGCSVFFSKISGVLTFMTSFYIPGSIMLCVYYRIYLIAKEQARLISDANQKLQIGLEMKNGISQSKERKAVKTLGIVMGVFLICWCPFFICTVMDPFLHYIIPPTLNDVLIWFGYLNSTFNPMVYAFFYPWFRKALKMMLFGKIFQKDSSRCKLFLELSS
Procedure, shortened: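 Recombinant HEK 293 cells expressing human TAAR1 were pelleted, resuspended, seeded at 80,000/well and incubated 20 h at 37 °C. After a PBS wash, the cells were preincubated 60 min at 37 °C in KRB with 1 mM IBMX. Test compound (300 pM–30 μM, duplicate), β-phenylethylamine (maximal response) or basal control was added for 40 min at 37 °C. Cells were lysed 120 min at RT with Ru-cAMP Alexa700 anti-cAMP antibody mix, and fluorescence was read against a per-plate cAMP standard curve (0.13 nM–10 μM).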

[16] = healthy human subjects, oral MDMA; ref Schmid et al., 2016; cited from earlier work
[17] = biological target: human 5-HT2B receptor (Homo sapiens, UniProt P41595); assay: 5-HT2B receptor activation, FLIPR calcium assay in HEK 293 cells; assay type: cell-based
Sequence of human 5-HT2B receptor (P41595 whole entry): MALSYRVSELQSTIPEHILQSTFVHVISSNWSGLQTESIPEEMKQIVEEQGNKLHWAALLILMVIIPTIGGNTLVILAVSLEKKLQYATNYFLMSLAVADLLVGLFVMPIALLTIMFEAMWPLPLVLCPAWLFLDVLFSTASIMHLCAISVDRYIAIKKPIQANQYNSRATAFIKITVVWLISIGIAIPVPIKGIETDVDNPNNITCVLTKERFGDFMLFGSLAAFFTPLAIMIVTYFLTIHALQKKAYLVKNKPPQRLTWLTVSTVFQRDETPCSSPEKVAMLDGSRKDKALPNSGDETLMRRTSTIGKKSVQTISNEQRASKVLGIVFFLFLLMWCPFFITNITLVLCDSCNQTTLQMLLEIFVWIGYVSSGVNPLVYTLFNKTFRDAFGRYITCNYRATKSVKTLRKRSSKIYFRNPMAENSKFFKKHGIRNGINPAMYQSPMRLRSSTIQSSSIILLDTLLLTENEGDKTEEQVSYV

[18] = rat plasma, subcutaneous methylone; ref Elmore et al., 2017; cited from earlier work
[19] = after subcutaneous injection of methylone; ref Stefkova et al., 2017; cited from earlier work
[20] = ref Lopez-Arnau et al., 2013, cited from earlier work
[21] = read-out: SERT IC50, 5-HT uptake inhibition, mean and 95% confidence interval
[22] = read-out: SERT Ki, mean±SD, n=3
[23] = read-out: 5-HT1A Ki, mean±SD, n=3
[24] = read-out: 5-HT2A Ki, mean±SD, n=3
[25] = read-out: 5-HT2c Ki, mean±SD, n=3
[26] = read-out: TAAR1rat Ki, mean±SD, n=3
[27] = read-out: TAAR1mouse Ki, mean±SD, n=3

T1 sequence (P23975 whole entry): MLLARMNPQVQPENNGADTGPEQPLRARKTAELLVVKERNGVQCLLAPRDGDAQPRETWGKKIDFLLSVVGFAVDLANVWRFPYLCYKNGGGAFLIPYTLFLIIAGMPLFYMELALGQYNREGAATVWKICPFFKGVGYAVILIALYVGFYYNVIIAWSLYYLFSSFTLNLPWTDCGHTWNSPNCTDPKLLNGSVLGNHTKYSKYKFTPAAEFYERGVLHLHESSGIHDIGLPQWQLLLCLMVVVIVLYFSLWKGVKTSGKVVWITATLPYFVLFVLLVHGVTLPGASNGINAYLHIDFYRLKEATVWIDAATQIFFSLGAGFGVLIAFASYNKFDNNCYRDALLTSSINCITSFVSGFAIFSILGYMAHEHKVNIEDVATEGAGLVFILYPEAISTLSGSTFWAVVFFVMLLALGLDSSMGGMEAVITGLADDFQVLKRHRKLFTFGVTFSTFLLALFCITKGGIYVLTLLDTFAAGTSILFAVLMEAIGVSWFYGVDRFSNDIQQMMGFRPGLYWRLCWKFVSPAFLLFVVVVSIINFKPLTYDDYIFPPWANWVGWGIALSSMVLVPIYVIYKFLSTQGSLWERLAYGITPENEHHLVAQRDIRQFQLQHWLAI

| SMILES | IC50 [1] | IC50 [2] | IC50 [3] | Ki [4] | Ki [5] | Ki [6] | Ki [7] | Ki [8] | Ki [9] | Ki [10] | Ki [11] | Ki [12] | Ki [13] | Ki [14] | DAT/SERT ratio [2] | IC50 [3, 21] | Ki ([4]; read-out: NET Ki, mean±SD, n=3) | Ki ([5]; read-out: DAT Ki, mean±SD, n=3) | Ki [6, 22] | Ki ([7]; read-out: D2 Ki, mean±SD, n=3) | other results |
| --- | --- | --- | --- | --- | --- | --- | --- | --- | --- | --- | --- | --- | --- | --- | --- | --- | --- | --- | --- | --- | --- |
| CC(N)Cc1ccc(O)c(O)c1 (stereo not shown) [HHA, 3,4-Dihydroxyamphetamine] | 0.18 µM | 9.6 µM | 63 µM | 0.79 ± 0.3 µM | 2.9 ± 0.3 µM | > 7.4 µM | > 13 µM | > 9.5 µM | 2 ± 0.4 µM | > 18 µM | 9.2 ± 1.7 µM | > 5.1 µM | 1.9 ± 0.4 µM | 1.4 ± 0.2 µM |  |  |  |  |  |  | increase of dopamine uptake ([2]; anomalous increase at some concentrations, non-sigmoidal curves): more than 200% |
| COc1cc(CC(C)N)ccc1O (stereo not shown) [HMA, 4-hydroxy-3-methyoxyamphetamine] |  |  |  |  |  |  |  |  |  |  |  |  |  |  | 270 (96–830) | 35 µM | > 8.8 µM | > 8.5 µM | > 7.4 µM | > 13 µM | maximum dopamine transporter inhibition ([2]; partial inhibition of dopamine uptake): 66%; Ki ([8]; read-out: α1A Ki, mean±SD, n=3): > 9.5 µM; Ki ([9]; read-out: α2A Ki, mean±SD, n=3): > 4.7 µM; Ki [10, 23]: > 18 µM; Ki [11, 24]: > 12 µM; Ki [12, 25]: > 5.1 µM; Ki [13, 26]: 0.15 ± 0.02 µM; Ki [14, 27]: 0.05 ± 0.02 µM; EC50 ([15]; read-out: human TAAR1 activation EC50): 10.4 µM and 10 µM; human TAAR1 activation efficacy ([15]; β-phenylethylamine as maximal response): 51 ± 12% |
| CNC(C)Cc1ccc(O)c(OC)c1 (stereo not shown) [HMMA, 4-hydroxy-3-methoxymethamphetamine] |  |  |  |  |  |  |  |  |  |  |  |  |  |  | 3.6 (1.4–8.9) | 20 µM | > 8.8 µM | > 8.5 µM | > 7.4 µM | > 13 µM | Ki ([8]; read-out: α1A Ki, mean±SD, n=3): > 9.5 µM; Ki ([9]; read-out: α2A Ki, mean±SD, n=3): > 4.7 µM; Ki [10, 23]: > 18 µM; Ki [11, 24]: > 12 µM; Ki [12, 25]: > 5.1 µM; Ki [13, 26]: 0.25 ± 0.04 µM; Ki [14, 27]: 0.45 ± 0.05 µM; Cmax as % of the Cmax of MDMA [16]: 9–48%; Cmax of unconjugated form as % of the Cmax of MDMA [16]: 1–3% |
| CC(N)Cc1ccc2c(c1)OCO2 (stereo not shown) [MDA, 3,4-methylenedioxyamphetamine, reference compound] | 0.38 µM | 17 µM | 4.3 µM | > 8.8 µM | > 8.5 µM | > 7.4 µM | > 13 µM | 8.8 ± 0.6 µM | 2.6 ± 0.1 µM | 9 ± 0.8 µM | 3.2 ± 0.8 µM |  | 0.22 ± 0.03 µM | 0.18 ± 0.03 µM |  |  |  |  |  |  | EC50 [17]: 0.2 ± 0.01 µM; 5-HT2B receptor activation efficacy ([17]; relative to 5-HT activity defined as 100%): 51 ± 7%; Cmax as % of the Cmax of MDMA [16]: 4–8% |
| CNC(C)C(=O)c1ccc2c(c1)OCO2 (stereo not shown) [Methylone, 3,4-methylenedioxymethcathinone, reference compound] | 0.56 µM | 6.6 µM | 18 µM | > 8.7 µM | 2.3 ± 0.1 µM | > 7.5 µM | > 13 µM | > 9.5 µM | > 5 µM | > 17 µM | > 12 µM | > 14 µM | > 5 µM | > 4.7 µM | 2.7 (1.9–3.8) |  |  |  |  |  | time at which Cmax was reached [18]: 15 min; brain vs. serum concentration, times higher [19]: approximately five; time of maximum brain and serum concentrations [19]: 30 min; Tmax ([20]; 15 mg/kg oral dose): 30 min; Tmax ([20]; 30 mg/kg oral dose): 60 min |
